APP 5'UTR act: activates APP 5'UTR luciferase reporter. SH-SY5Y APP 5'UTR luciferase reporter, luminescence; zero percent = DMSO vehicle wells. 1% of 190,000 active. activation, % at 2 µM;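 active = activation above a set limit, based on mean plus 3 SD of controls, cut at about 140% in these data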
NF-kB neuron act: raises NF-kB expression in human neuronal cells; NF-kB reporter expression; stronger effect = higher value; fold change at 12.5 µM; 1.6% of 190,000 active; AID 1239; in the data active = fold change above about 3.3
STAT3 blocker: inhibitors of IL-6 induced STAT3 signaling | inhibition, % at 5.5 µM | U3A cells, IL-6 STAT3-luciferase reporter, luminescence; host cell line lacks STAT1 | AID 862 | 0.89% of 190,000 active;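 active = inhibition above the mean inhibition across all screened compounds plus 3 SD, cut at about 44% in these data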
STAT3 act: increases IL-6 driven STAT3 reporter signal | activation (% of control), % at 5.6 µM | 0.91% of 190,000 active | AID 871 | U3A cells, IL-6 STAT3-luciferase reporter, luminescence; 100% = signal with IL-6 EC80 alone;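 active = activation above the screen-wide mean of compound activation plus 3 SD, cut at about 130% in these data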
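Assay system – human STAT1-deficient U3A cells with stable STAT3-luciferase reporter · Also added – IL-6 (33 ng/mL) · Schedule – compound 1 h, then IL-6 6 h at 37 °C · Technique – reporter luminescence signal · Evaluation – % activation versus median of IL-6-stimulated wells · Benchmarks – IL-6-only wells as 100% reference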
STAT1 inh: inhibitors of IFN-gamma induced STAT1 signaling. NIH 3T3 STAT1-luciferase reporter, luminescence. inhibition, % at 5.5 µM. 0.35% of 200,000 active. AID 920;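 active = inhibition above a set limit, the mean inhibition across all tested compounds plus 3 SD, cut at about 34% in these data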
STAT1 act: increases IFN-gamma driven STAT1 reporter signal; activation (% of control), % at 5.5 µM; NIH 3T3 STAT1-luciferase reporter, luminescence; 100% = IFN-gamma alone, no compound; 2.6% of 200,000 active;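 active = activation above the screen-wide mean activation plus 3 SD, cut at about 130% in these data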
STAT1 activ conf: STAT1 activation, confirmation assay. shares compounds with STAT1 act. NIH 3T3 STAT1-luciferase reporter, IFN-gamma potentiation, luminescence; 100% = IFN-gamma EC80 alone, no compound. activation (% of control), % at 5.7 µM. 97% of 1,200 active;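 active = activation above a set limit carried over from the earlier primary STAT1 screen, cut at about 140% in these data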
NFkB act: counter-screen for STAT1 activators: NF-kappaB activation; shares compounds with STAT1 act; 43% of 1,200 active; HEK293T NF-kB luciferase reporter, TNF-alpha stimulated, luminescence; 100% = TNF-alpha with vehicle only; activation (% of control), % at 5.7 µM;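 active = activation above the mean of solvent-only control wells plus 3 SD, set per campaign, cut at about 130% in these data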;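 note: TNF-alpha given at a submaximal dose yielding about 80% of full reporter signal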
STAT3 act 2: activates human STAT3, counter-screen to STAT1 activators. shares compounds with STAT1 act. U3A cells STAT3-luciferase reporter, IL-6, luminescence; cells lack STAT1; 100 = IL-6 alone, no compound effect. activation (% of control), % at 5.7 µM. 46% of 1,200 active;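 active = activation above the solvent-only control well mean plus 3 SD, set per plate batch, cut at about 110% in these data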;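 note: higher means more STAT3 reporter activation so hits are non-selective activators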
Numbers stand for hits; i = inactive; nt = not tested or not shown. A selection: hits, their analogues and other compounds. The true share with any hit is near 5.1%.

SMILES | APP 5'UTR act | NF-kB neuron act | STAT3 blocker | STAT3 act | STAT1 inh | STAT1 act | STAT1 activ conf | NFkB act | STAT3 act 2
CC(C)=Cc1oc2ccc([N+](=O)[O-])cc2c1N1CC(C)OC(C)C1 (stereo not drawn) | i | i | i | i | i | i | nt | nt | nt
Clc1cnc(N/N=C/c2ccco2)c(Cl)c1 | 155 | 4.2 | i | i | i | 159 | 151 | i | i
COC(=O)c1ccc(-c2ccc(Cl)cc2)nc1C | 179 | 5.9 | i | i | i | 186 | 241 | 136 | 111
CC(=O)N1N=C(c2ccc(C)cc2)OC1c1ccc(Br)cc1 (stereo not drawn) | i | i | i | i | i | 154 | 182 | 148 | 117
Cc1ccc(NC(=O)Nc2ccc(Cl)cn2)cc1 | i | i | i | i | i | 172 | 171 | i | i
O=C(NCc1ccccc1)c1ccc(CS(=O)(=O)c2ccccc2)o1 | i | i | i | i | i | i | nt | nt | nt
O=C(Nc1ccc2sccc2c1)c1ccc(Cl)s1 | 206 | 7.7 | i | i | i | 192 | 275 | 138 | 113
O=c1c2ccccc2cnn1-c1ccc(Br)cc1 | i | 6.4 | i | i | i | 152 | 214 | 142 | 141
CCn1cnc2sc(-c3ccccc3)cc2c1=O | 182 | 5.4 | i | i | i | 158 | 205 | i | i
CC(=O)Oc1ccc(/C=N/NS(=O)(=O)c2ccccc2)cc1 | i | i | i | i | i | i | nt | nt | nt
CC(=O)N(CN1C(=O)c2ccccc2C1=O)c1cccc(C)c1 | i | i | i | i | i | i | nt | nt | nt
O=C(/C=C/Nc1ccccc1F)c1ccc(Br)cc1 | 224 | 8.8 | i | i | i | 182 | 239 | i | i
N#C/C(=N/Nc1ccc([N+](=O)[O-])cc1)C(=N)N1CCCCC1 | 174 | 8.1 | i | i | i | 174 | 249 | 143 | 122
Cc1nc2ccc(-c3nc4ccccc4o3)cc2[nH]1 | 143 | 7 | i | i | i | 195 | 232 | i | i
CCOc1ccc2nc3sc(C(=O)N4CCN(C)CC4)c(N)c3cc2c1 | i | i | i | i | i | i | nt | nt | nt
O=C(N/N=C/c1cccc(O)c1)c1ccc(COc2cccc3cccnc23)cc1 | i | i | i | i | i | i | nt | nt | nt
Cc1cc(C(=O)Cn2nnc3ccccc3c2=O)c(C)n1-c1c(C)n(C)n(-c2ccccc2)c1=O | i | i | i | i | i | i | nt | nt | nt
O=C(NC1CCCC1)c1cc(-c2cccs2)on1 | i | 9.7 | i | i | i | 173 | 205 | 147 | 115
Cc1cccn2cc(-c3ccc(S(=O)(=O)N4CCCCC4)cc3)nc12 | i | i | i | i | i | i | nt | nt | nt
Cc1ccc(NS(=O)(=O)c2ccc(OCC(N)=O)cc2)cc1 | i | i | i | i | i | i | nt | nt | nt
O=C(N/N=C/c1c[nH]c2ccc(Br)cc12)c1ccccn1 | i | i | i | i | i | i | nt | nt | nt
CCO[C@@H]1OC(C(N)=O)=C[C@H](c2ccc3c(c2)OCO3)[C@H]1CCCO | i | i | nt | nt | i | i | nt | nt | nt
c1ccc(C2=NNC(=NCc3ccc4c(c3)OCO4)SC2)cc1 | i | i | i | i | i | i | nt | nt | nt
COc1ccc(/C(N)=N/OC(=O)c2ccc3c(c2)OCO3)cc1OC | i | i | i | i | i | i | nt | nt | nt
Clc1ccc(-c2cn3cc(Br)ccc3n2)cc1Cl | 201 | 7.2 | i | i | i | 165 | 222 | i | 122
CC(NC(=S)Nc1ccc(S(=O)(=O)N2CCOCC2)cc1)C1CC2CCC1C2 (stereo not drawn) | i | i | i | i | i | i | nt | nt | nt
CCN(CC)c1ccc2cc(-c3nnc(-c4ccccc4)o3)c(=O)oc2c1 | i | i | i | i | i | 155 | 185 | 137 | 126
COc1ccccc1/C=C/C(=O)NCCC1=CCCCC1 | i | i | i | i | i | 159 | 170 | i | 134

Source: PubChem (several laboratories)
